{"source": "ChEMBL document CHEMBL1145596", "about": "(Bioorg Med Chem Lett, 2008)", "key": {"[1]": {"test": "Lipophilicity, log P of the compound", "type": "physicochemical", "conditions": "octanol/water", "summary_of_the_method": "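LogP computed for the unprotonated molecule with a commercial software package. Not measured experimentally.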"}, "[2]": {"test": "Dissociation constant, pKa of the compound", "type": "physicochemical"}, "[3]": {"system": "L5178Y", "test": "Cytocidal activity against human MDR1 gene transfected mouse L5178Y cells after 48 hrs by MTT method", "type": "functional", "conditions": "read-out: ID50 (the source's name)", "summary_of_the_method": "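Cells incubated with a range of compound concentrations for 48 h at 37 °C. Viability read by MTT. ID50 derived from the curves. Values are means of duplicate experiments.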"}, "[4]": {"molecular_target": "T1, ATP-dependent translocase ABCB1 (Homo sapiens, UniProt P08183)", "T1 sequence (P08183 whole entry)": "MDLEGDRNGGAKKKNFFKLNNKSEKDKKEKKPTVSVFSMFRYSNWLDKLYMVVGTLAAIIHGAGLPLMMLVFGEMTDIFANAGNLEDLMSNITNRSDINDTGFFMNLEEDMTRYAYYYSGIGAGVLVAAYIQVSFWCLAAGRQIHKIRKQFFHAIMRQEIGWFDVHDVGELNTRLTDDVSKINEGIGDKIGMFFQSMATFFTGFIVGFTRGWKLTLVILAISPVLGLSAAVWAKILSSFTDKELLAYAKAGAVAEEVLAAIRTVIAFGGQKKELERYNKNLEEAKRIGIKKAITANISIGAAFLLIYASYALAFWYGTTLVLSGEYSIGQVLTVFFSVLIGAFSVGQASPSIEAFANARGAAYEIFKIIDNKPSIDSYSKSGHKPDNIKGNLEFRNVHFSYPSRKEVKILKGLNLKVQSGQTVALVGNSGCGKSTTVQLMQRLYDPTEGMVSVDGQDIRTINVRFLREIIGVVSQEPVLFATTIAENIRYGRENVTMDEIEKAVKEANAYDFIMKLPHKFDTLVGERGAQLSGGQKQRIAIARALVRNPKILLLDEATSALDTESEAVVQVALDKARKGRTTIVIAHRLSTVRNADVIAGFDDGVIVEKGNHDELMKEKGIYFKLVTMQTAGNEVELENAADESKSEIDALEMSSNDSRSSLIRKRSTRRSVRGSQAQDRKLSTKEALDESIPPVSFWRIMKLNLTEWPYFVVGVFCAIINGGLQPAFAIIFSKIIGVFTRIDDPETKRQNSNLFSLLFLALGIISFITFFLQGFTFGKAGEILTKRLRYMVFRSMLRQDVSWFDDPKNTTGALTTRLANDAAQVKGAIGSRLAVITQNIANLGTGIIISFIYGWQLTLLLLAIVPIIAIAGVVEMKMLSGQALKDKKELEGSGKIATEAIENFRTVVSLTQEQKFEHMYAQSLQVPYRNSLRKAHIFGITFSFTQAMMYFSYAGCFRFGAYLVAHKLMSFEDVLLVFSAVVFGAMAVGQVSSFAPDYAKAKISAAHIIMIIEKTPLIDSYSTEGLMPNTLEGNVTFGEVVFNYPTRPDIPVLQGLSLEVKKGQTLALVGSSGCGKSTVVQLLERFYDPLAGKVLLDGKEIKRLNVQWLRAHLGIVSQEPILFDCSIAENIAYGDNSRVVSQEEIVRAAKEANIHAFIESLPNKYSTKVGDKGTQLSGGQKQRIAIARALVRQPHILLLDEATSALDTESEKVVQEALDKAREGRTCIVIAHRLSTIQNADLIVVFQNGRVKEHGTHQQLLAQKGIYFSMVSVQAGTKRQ", "test": "Reversal of P-glycoprotein-mediated multidrug resistance in human MDR1 gene transfected human Colo 320 cells assessed as fluorescence activity ratio at 0.4 ug/ml by flow cytometry", "type": "cell-based", "summary_of_the_method": "(§1)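 Colo320/MDR1 cells run as for the L5178 rhodamine 123 assay: compound preincubation 10 min at room temperature, then rhodamine 123 (final 5.2 μM) for 20 min at 37 °C. Monolayers detached with 0.25% trypsin for 2–3 min before flow cytometry. FAR taken as the treated/untreated fluorescence ratio in MDR cells over that in parental cells.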"}, "[5]": {"molecular_target": "T1, ATP-dependent translocase ABCB1", "test": "Reversal of P-glycoprotein-mediated multidrug resistance in human MDR1 gene transfected mouse L5178Y cells assessed as fluorescence activity ratio at 4 ug/ml by flow cytometry", "type": "cell-based"}, "[6]": {"molecular_target": "T1, ATP-dependent translocase ABCB1", "test": "Reversal of P-glycoprotein-mediated multidrug resistance in human MDR1 gene transfected mouse L5178Y cells assessed as fluorescence activity ratio at 40 ug/ml by flow cytometry", "type": "cell-based"}, "[7]": {"molecular_target": "T1, ATP-dependent translocase ABCB1", "test": "Reversal of P-glycoprotein-mediated multidrug resistance in human MDR1 gene transfected mouse L5178Y cells assessed as fluorescence activity ratio at 0.4 ug/ml by flow cytometry", "type": "cell-based", "summary_of_the_method": "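L5178 MDR1-transfected cells and parental cells grown in McCoy's 5A with 10% heat-inactivated horse serum, L-glutamine and antibiotics. Compound in DMSO added to cell aliquots for 10 min at room temperature. Rhodamine 123 then added (final 5.2 μM) for 20 min at 37 °C. Cells washed twice, resuspended in PBS pH 7.4, read by flow cytometry. FAR = (treated/untreated MDR) ÷ (treated/untreated parental).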"}, "[8]": {"molecular_target": "T1, ATP-dependent translocase ABCB1", "test": "Reversal of P-glycoprotein-mediated multidrug resistance in human MDR1 gene transfected human Colo 320 cells assessed as fluorescence activity ratio at 4 ug/ml by flow cytometry", "type": "cell-based", "summary_of_the_method": "as §1"}, "[9]": {"system": "L5178Y", "test": "Toxicity in human MDR1 gene transfected mouse L5178Y cells at 40 ug/ml", "type": "cell-based"}}, "data": [{"smiles": "CN(C)CCOc1ccc(C(=O)N2C/C(=C\\c3ccc([N+](=O)[O-])cc3)C(=O)/C(=C/c3ccc([N+](=O)[O-])cc3)C2)cc1.Cl", "values": [{"measurement": "LogP", "setting": "[1]; read-out: LogP", "value": 4.52}, {"measurement": "pKa", "setting": "[2]", "value": 10.7}]}, {"smiles": "Cl.O=C1/C(=C/c2ccccc2)CN(C(=O)c2ccc(OCCN3CCOCC3)cc2)C/C1=C\\c1ccccc1", "values": [{"measurement": "LogP", "setting": "[1]; read-out: LogP", "value": 4.64}, {"measurement": "pKa", "setting": "[2]", "value": 8.5}]}, {"smiles": "Cl.O=C1/C(=C/c2ccccc2)CN(C(=O)c2ccc(OCCN3CCCCC3)cc2)C/C1=C\\c1ccccc1", "values": [{"measurement": "LogP", "setting": "[1]", "value": 5.51}, {"measurement": "IC50", "setting": "[3]", "value": 3.28, "unit": "µg/mL"}, {"measurement": "pKa", "setting": "[2]", "value": 11.1}]}, {"smiles": "Cc1ccc(/C=C2\\CN(C(=O)c3ccc(OCCN4CCCCC4)cc3)C/C(=C\\c3ccc(C)cc3)C2=O)cc1.Cl", "values": [{"measurement": "LogP", "setting": "[1]", "value": 6.4}, {"measurement": "IC50", "setting": "[3]", "value": 2.83, "unit": "µg/mL"}, {"measurement": "Ratio", "setting": "[4]", "value": 2.49}, {"measurement": "Ratio", "setting": "[5]", "value": 179}, {"measurement": "Ratio", "setting": "[6]", "value": 146}, {"measurement": "Ratio", "setting": "[7]", "value": 7.35}, {"measurement": "pKa", "setting": "[2]", "value": 11.1}, {"measurement": "Ratio", "setting": "[8]", "value": 10.8}]}, {"smiles": "CCN(CC)CCOc1ccc(C(=O)N2C/C(=C\\c3ccc([N+](=O)[O-])cc3)C(=O)/C(=C/c3ccc([N+](=O)[O-])cc3)C2)cc1.Cl", "values": [{"measurement": "LogP", "setting": "[1]", "value": 5.27}, {"measurement": "Ratio", "setting": "[5]", "value": 77.5}, {"measurement": "Ratio", "setting": "[6]", "value": 14.1}, {"measurement": "pKa", "setting": "[2]", "value": 10.8}]}, {"smiles": "Cc1ccc(/C=C2\\CNC/C(=C\\c3ccc(C)cc3)C2=O)cc1", "values": [{"measurement": "LogP", "setting": "[1]", "value": 4.25}, {"measurement": "Ratio", "setting": "[4]", "value": 1.24}, {"measurement": "Ratio", "setting": "[5]", "value": 3.26}, {"measurement": "Ratio", "setting": "[6]", "value": 4.03}, {"measurement": "Ratio", "setting": "[7]", "value": 1}, {"measurement": "Ratio", "setting": "[8]", "value": 2.42}]}, {"smiles": "Cl.O=C1/C(=C/c2ccc([N+](=O)[O-])cc2)CN(C(=O)c2ccc(OCCN3CCOCC3)cc2)C/C1=C\\c1ccc([N+](=O)[O-])cc1", "values": [{"measurement": "LogP", "setting": "[1]; read-out: LogP", "value": 4.36}, {"measurement": "pKa", "setting": "[2]", "value": 8.5}]}, {"smiles": "Cl.O=C1/C(=C/c2ccc(Cl)cc2)CN(C(=O)c2ccc(OCCN3CCCCC3)cc2)C/C1=C\\c1ccc(Cl)cc1", "values": [{"measurement": "LogP", "setting": "[1]", "value": 6.86}, {"measurement": "IC50", "setting": "[3]", "value": 4.17, "unit": "µg/mL"}, {"measurement": "Ratio", "setting": "[5]", "value": 157}, {"measurement": "Ratio", "setting": "[6]", "value": 133}, {"measurement": "pKa", "setting": "[2]", "value": 11.1}]}, {"smiles": "CCN(CC)CCOc1ccc(C(=O)N2C/C(=C\\c3ccccc3)C(=O)/C(=C/c3ccccc3)C2)cc1.Cl", "values": [{"measurement": "LogP", "setting": "[1]", "value": 5.35}, {"measurement": "IC50", "setting": "[3]", "value": 3.27, "unit": "µg/mL"}, {"measurement": "pKa", "setting": "[2]", "value": 10.8}]}, {"smiles": "O=C1/C(=C/c2ccc([N+](=O)[O-])cc2)CNC/C1=C\\c1ccc([N+](=O)[O-])cc1", "values": [{"measurement": "LogP", "setting": "[1]", "value": 3.27}]}, {"smiles": "O=C1/C(=C/c2ccccc2)CNC/C1=C\\c1ccccc1", "values": [{"measurement": "LogP", "setting": "[1]", "value": 3.38}, {"measurement": "Ratio", "setting": "[5]", "value": 1.58}, {"measurement": "Ratio", "setting": "[6]", "value": 2}]}, {"smiles": "CC[N+](C)(CC)CCOc1ccc(C(=O)N2C/C(=C\\c3ccccc3)C(=O)/C(=C/c3ccccc3)C2)cc1.[I-]", "values": [{"measurement": "LogP", "setting": "[1]; read-out: LogP", "value": 1.37}, {"measurement": "Ratio", "setting": "[5]", "value": 1.37}, {"measurement": "Ratio", "setting": "[6]", "value": 1.05}]}, {"smiles": "CN(C)CCOc1ccc(C(=O)N2C/C(=C\\c3ccc(Cl)cc3)C(=O)/C(=C/c3ccc(Cl)cc3)C2)cc1.Cl", "values": [{"measurement": "LogP", "setting": "[1]", "value": 5.95}, {"measurement": "pKa", "setting": "[2]", "value": 10.7}]}, {"smiles": "CC[N+](C)(CC)CCOc1ccc(C(=O)N2C/C(=C\\c3ccc(Cl)cc3)C(=O)/C(=C/c3ccc(Cl)cc3)C2)cc1.[I-]", "values": [{"measurement": "LogP", "setting": "[1]; read-out: LogP", "value": 2.73}, {"measurement": "Ratio", "setting": "[5]", "value": 1.21}, {"measurement": "Ratio", "setting": "[6]", "value": 1.85}]}, {"smiles": "CCN(CC)CCOc1ccc(C(=O)N2C/C(=C\\c3ccc(C)cc3)C(=O)/C(=C/c3ccc(C)cc3)C2)cc1.Cl", "values": [{"measurement": "LogP", "setting": "[1]", "value": 6.25}, {"measurement": "IC50", "setting": "[3]", "value": 1.56, "unit": "µg/mL"}, {"measurement": "Ratio", "setting": "[5]", "value": 106}, {"measurement": "Ratio", "setting": "[6]", "value": 66.6}, {"measurement": "pKa", "setting": "[2]", "value": 10.8}]}, {"smiles": "CN(C)CCOc1ccc(C(=O)N2C/C(=C\\c3ccccc3)C(=O)/C(=C/c3ccccc3)C2)cc1.Cl", "values": [{"measurement": "LogP", "setting": "[1]", "value": 4.6}, {"measurement": "Ratio", "setting": "[5]", "value": 45.5}, {"measurement": "Ratio", "setting": "[6]", "value": 51.6}, {"measurement": "pKa", "setting": "[2]", "value": 10.7}]}, {"smiles": "Cc1ccc(/C=C2\\CN(C(=O)c3ccc(OCCN4CCOCC4)cc3)C/C(=C\\c3ccc(C)cc3)C2=O)cc1.Cl", "values": [{"measurement": "LogP", "setting": "[1]; read-out: LogP", "value": 5.34}, {"measurement": "pKa", "setting": "[2]", "value": 8.5}]}, {"smiles": "Cl.O=C1/C(=C/c2ccc(Cl)cc2)CN(C(=O)c2ccc(OCCN3CCOCC3)cc2)C/C1=C\\c1ccc(Cl)cc1", "values": [{"measurement": "LogP", "setting": "[1]; read-out: LogP", "value": 5.8}, {"measurement": "Ratio", "setting": "[5]", "value": 76}, {"measurement": "Ratio", "setting": "[6]", "value": 6.88}, {"measurement": "pKa", "setting": "[2]", "value": 8.5}]}, {"smiles": "Cl.O=C1/C(=C/c2ccc([N+](=O)[O-])cc2)CN(C(=O)c2ccc(OCCN3CCCCC3)cc2)C/C1=C\\c1ccc([N+](=O)[O-])cc1", "values": [{"measurement": "LogP", "setting": "[1]", "value": 5.42}, {"measurement": "IC50", "setting": "[3]", "value": 2.15, "unit": "µg/mL"}, {"measurement": "Ratio", "setting": "[5]", "value": 145}, {"measurement": "Ratio", "setting": "[6]", "value": 51.5}, {"measurement": "pKa", "setting": "[2]", "value": 11.1}]}, {"smiles": "Cc1ccc(/C=C2\\CN(C(=O)c3ccc(OCCN(C)C)cc3)C/C(=C\\c3ccc(C)cc3)C2=O)cc1.Cl", "values": [{"measurement": "LogP", "setting": "[1]", "value": 5.5}, {"measurement": "Activity", "setting": "[9]", "value": "Toxic"}, {"measurement": "pKa", "setting": "[2]", "value": 10.7}]}, {"smiles": "CC[N+](C)(CC)CCOc1ccc(C(=O)N2C/C(=C\\c3ccc(C)cc3)C(=O)/C(=C/c3ccc(C)cc3)C2)cc1.[I-]", "values": [{"measurement": "LogP", "setting": "[1]; read-out: LogP", "value": 2.27}, {"measurement": "Ratio", "setting": "[5]", "value": 1.93}, {"measurement": "Ratio", "setting": "[6]", "value": 114}]}, {"smiles": "O=C1/C(=C/c2ccc(Cl)cc2)CNC/C1=C\\c1ccc(Cl)cc1", "values": [{"measurement": "LogP", "setting": "[1]", "value": 4.71}, {"measurement": "Ratio", "setting": "[5]", "value": 1.25}, {"measurement": "Ratio", "setting": "[6]", "value": 0.91}]}, {"smiles": "COc1ccc(CCN(C)CCC[C@](C#N)(c2ccc(OC)c(OC)c2)C(C)C)cc1OC", "values": [{"measurement": "IC50", "setting": "[3]", "value": 42, "unit": "µg/mL"}]}, {"smiles": "CC[N+](C)(CC)CCOc1ccc(C(=O)N2C/C(=C\\c3ccc([N+](=O)[O-])cc3)C(=O)/C(=C/c3ccc([N+](=O)[O-])cc3)C2)cc1.[I-]", "values": [{"measurement": "LogP", "setting": "[1]; read-out: LogP", "value": 1.3}, {"measurement": "Ratio", "setting": "[5]", "value": 1.03}, {"measurement": "Ratio", "setting": "[6]", "value": 1.22}]}, {"smiles": "CCN(CC)CCOc1ccc(C(=O)N2C/C(=C\\c3ccc(Cl)cc3)C(=O)/C(=C/c3ccc(Cl)cc3)C2)cc1.Cl", "values": [{"measurement": "LogP", "setting": "[1]", "value": 6.71}, {"measurement": "IC50", "setting": "[3]", "value": 1.53, "unit": "µg/mL"}, {"measurement": "Ratio", "setting": "[5]", "value": 118}, {"measurement": "Ratio", "setting": "[6]", "value": 99.7}, {"measurement": "pKa", "setting": "[2]", "value": 10.8}]}]}
